Assays:
[1] = Ability to displace [3H]CGP-39653 binding to N-methyl-D-aspartate glutamate receptor from rat forebrain
Outline: (§1)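 Rat forebrain homogenates; displacement of [3H]kainic acid (kainate), [3H]AMPA (AMPA) or [3H]CGP39653 (NMDA) binding, tested up to 100 000 nM. Where an IC50 below 100 µM could be determined, runs were in triplicate. Values are given as mean IC50 ± standard error.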

[2] = target: T1, Metabotropic glutamate receptor 3 (Homo sapiens, UniProt Q14832); assay: Ability to displace [3H]LY-341,495 from recombinant human Metabotropic glutamate receptor 3 expressed in RGT cells.; assay type: cell-based
[3] = Ability to displace [3H]LY-341,495 binding to Group II Metabotropic glutamate receptor from rat forebrain
Outline: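 Rat forebrain homogenates; displacement of the group II-selective radioligand [3H]LY341495. Where an IC50 below 100 µM could be determined, runs were in triplicate. Values are given as mean IC50 ± standard error.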

[4] = target: Glutamate receptor ionotropic, kainate; assay: Ability to displace [3H]-KA binding to Ionotropic glutamate receptor kainate from rat forebrain; outline: as §1
[5] = target: T2, Glutamate receptor ionotropic, AMPA (Rattus norvegicus, UniProt P19490+P19491+P19492+P19493); assay: Ability to displace [3H]AMPA binding to Ionotropic glutamate receptor AMPA from rat forebrain; outline: as §1
[6] = target: T3, Metabotropic glutamate receptor 2 (Homo sapiens, UniProt Q14416); assay: Ability to displace [3H]LY-341,495 from recombinant human Metabotropic glutamate receptor 2 subtypes expressed in RGT cells.; assay type: cell-based
[7] = target: Metabotropic glutamate receptor 5 (Homo sapiens, UniProt P41594); assay: […] in RGT cells expressing recombinant human mGluR5a; assay type: functional, cell-based
Outline: (§2)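 AV12-664 (RGT) cells co-expressing the GLAST glutamate transporter and one recombinant human mGlu receptor (mGlu1a, mGlu4a, mGlu5a, mGlu6, mGlu7a or mGlu8). Second-messenger response measured; agonist and antagonist modes tested, typically up to 10 000–100 000 nM. EC50 and Emax reported.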

Mus musculus [8] = assay: Effect on limbic seizures induced by ACPD in NIH Swiss mice 2 hr after systemic administration; assay type: functional; settings: Limbic system
Outline: (§3)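 Male NIH Swiss mice received test agent ip 1, 2 or 4 h before unilateral intracerebral injection of (1S,3R)-ACPD (400 nmol). Controls received H2O ip before ic H2O or ACPD. Mice were watched after ACPD for limbic seizures (clonic forelimb contractions, rearing to a praying stance, loss of balance, falling). Scored as number seizing/number treated (n=10); ED50 calculated.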

[9] = target: Metabotropic glutamate receptor 1 (Homo sapiens, UniProt Q13255); assay: […] in RGT cells expressing recombinant human mGluR1a; assay type: functional, cell-based; outline: as §2
[10] = target: Metabotropic glutamate receptor 7 (Homo sapiens, UniProt Q14831); assay: Inhibition of forskolin stimulated cAMP production in RGT cells expressing recombinant human mGluR7; assay type: functional, cell-based; outline: as §2
Mus musculus [11] = assay: Effect on limbic seizures induced by ACPD in NIH Swiss mice at 30 mg/kg dose 1 hr after systemic administration; assay type: functional, Limbic system; outline: as §3
[12] = target: Metabotropic glutamate receptor 4 (Homo sapiens, UniProt Q14833); assay: Inhibition of forskolin stimulated cAMP production in RGT cells expressing recombinant human mGluR4a; assay type: functional, cell-based; outline: as §2
[13] = target: T3, Metabotropic glutamate receptor 2; assay: Inhibition of forskolin stimulated cAMP production in RGT cells expressing recombinant human Metabotropic glutamate receptor 2; assay type: functional, cell-based
[14] = target: Metabotropic glutamate receptor 6 (Homo sapiens, UniProt O15303); assay: Inhibition of forskolin stimulated cAMP production in RGT cells expressing recombinant human mGluR6; assay type: functional, cell-based; outline: as §2
[15] = target: Metabotropic glutamate receptor 8 (Homo sapiens, UniProt O00222); assay: Inhibition of forskolin stimulated cAMP production in RGT cells expressing recombinant human mGluR8; assay type: functional, cell-based; outline: as §2
[16] = target: T1, Metabotropic glutamate receptor 3; assay: Inhibition of forskolin stimulated cAMP production in RGT cells expressing recombinant human Metabotropic glutamate receptor 3; assay type: functional, cell-based
Mus musculus [17] = assay: Effect on limbic seizures induced by ACPD in NIH Swiss mice 1 hr after systemic administration; assay type: functional; settings: Limbic system; outline: as §3
Mus musculus [18] = assay: Effect on limbic seizures induced by ACPD in NIH Swiss mice 4 hr after systemic administration; assay type: functional; settings: Limbic system; outline: as §3
Mus musculus [19] = assay: Effect on limbic seizures induced by ACPD in NIH Swiss mice at 100 mg/kg dose 1 hr after systemic administration; assay type: functional, Limbic system; outline: as §3
[20] = target: T2, Glutamate receptor ionotropic, AMPA; assay: Binding affinity against Ionotropic glutamate receptor AMPA using [3H]AMPA as radioligand.; assay type: protein-complex assay; outline: as §1

Chain of Metabotropic glutamate receptor 7 (Q14831 whole entry): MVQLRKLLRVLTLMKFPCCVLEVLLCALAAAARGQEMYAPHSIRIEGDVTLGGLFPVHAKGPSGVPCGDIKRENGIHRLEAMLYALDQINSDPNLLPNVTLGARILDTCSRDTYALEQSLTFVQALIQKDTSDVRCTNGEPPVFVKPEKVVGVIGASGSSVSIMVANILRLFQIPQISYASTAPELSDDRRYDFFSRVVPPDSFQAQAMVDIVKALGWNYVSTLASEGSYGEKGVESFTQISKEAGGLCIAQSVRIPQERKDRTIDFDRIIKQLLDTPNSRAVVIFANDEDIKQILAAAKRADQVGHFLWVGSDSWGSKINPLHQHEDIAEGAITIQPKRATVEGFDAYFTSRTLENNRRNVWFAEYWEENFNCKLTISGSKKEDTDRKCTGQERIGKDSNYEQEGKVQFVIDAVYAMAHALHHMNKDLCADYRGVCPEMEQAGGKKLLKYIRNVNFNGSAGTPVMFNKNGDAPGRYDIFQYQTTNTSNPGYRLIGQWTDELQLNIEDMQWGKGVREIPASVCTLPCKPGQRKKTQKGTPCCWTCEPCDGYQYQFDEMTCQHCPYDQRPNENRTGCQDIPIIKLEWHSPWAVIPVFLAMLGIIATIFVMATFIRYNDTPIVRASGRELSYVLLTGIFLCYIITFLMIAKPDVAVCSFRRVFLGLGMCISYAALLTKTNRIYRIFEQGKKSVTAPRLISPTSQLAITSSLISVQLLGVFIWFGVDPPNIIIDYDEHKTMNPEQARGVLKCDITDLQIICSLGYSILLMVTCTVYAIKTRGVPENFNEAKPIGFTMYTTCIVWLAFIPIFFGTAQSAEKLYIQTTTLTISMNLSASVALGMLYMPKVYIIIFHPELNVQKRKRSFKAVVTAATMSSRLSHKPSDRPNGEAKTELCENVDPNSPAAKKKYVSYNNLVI
Chain of Metabotropic glutamate receptor 6 (O15303 whole entry): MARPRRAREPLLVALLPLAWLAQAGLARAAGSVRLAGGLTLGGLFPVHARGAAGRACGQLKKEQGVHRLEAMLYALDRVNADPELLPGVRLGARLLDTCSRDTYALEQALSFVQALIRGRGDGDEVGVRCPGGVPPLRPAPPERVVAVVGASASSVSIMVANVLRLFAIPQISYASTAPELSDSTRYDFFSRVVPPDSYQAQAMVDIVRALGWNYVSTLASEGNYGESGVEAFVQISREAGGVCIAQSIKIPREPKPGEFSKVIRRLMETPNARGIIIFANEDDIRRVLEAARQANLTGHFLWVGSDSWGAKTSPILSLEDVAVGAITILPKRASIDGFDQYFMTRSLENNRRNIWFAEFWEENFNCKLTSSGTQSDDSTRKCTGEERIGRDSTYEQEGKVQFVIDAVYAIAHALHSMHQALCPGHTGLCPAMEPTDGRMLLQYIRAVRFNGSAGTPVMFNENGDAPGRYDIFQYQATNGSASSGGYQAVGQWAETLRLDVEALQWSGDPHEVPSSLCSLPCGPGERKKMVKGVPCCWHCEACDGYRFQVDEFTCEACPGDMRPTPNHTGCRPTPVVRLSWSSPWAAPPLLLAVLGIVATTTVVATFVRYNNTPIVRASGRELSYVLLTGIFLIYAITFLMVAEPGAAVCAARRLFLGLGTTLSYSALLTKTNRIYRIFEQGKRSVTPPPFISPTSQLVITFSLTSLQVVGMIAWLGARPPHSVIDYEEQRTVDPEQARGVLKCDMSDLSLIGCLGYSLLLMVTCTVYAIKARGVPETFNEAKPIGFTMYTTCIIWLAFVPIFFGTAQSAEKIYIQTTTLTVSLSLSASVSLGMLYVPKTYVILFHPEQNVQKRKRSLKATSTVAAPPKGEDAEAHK
Chain of Metabotropic glutamate receptor 4 (Q14833 whole entry): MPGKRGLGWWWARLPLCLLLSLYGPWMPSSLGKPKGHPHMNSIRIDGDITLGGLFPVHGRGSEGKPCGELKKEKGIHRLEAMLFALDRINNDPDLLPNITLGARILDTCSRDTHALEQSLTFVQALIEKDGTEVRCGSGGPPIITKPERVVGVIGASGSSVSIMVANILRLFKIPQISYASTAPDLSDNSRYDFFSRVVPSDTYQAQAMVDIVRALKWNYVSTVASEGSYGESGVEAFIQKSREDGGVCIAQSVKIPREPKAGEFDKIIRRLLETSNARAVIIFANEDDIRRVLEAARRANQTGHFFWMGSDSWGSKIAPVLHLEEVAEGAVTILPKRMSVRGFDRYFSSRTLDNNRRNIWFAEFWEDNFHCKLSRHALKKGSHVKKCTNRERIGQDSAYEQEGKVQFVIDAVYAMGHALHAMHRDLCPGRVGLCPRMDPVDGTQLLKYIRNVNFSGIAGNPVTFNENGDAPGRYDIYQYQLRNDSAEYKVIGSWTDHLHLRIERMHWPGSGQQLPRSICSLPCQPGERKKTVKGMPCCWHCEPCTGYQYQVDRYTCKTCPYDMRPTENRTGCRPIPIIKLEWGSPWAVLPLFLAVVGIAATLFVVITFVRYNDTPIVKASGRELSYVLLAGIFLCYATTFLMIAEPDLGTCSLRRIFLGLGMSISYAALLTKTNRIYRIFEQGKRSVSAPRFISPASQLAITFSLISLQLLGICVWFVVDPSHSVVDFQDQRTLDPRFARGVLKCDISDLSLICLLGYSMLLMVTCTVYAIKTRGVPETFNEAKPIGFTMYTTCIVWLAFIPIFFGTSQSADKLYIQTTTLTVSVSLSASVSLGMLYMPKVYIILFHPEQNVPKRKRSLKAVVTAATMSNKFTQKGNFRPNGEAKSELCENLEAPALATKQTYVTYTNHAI
Chain of Metabotropic glutamate receptor 1 (Q13255 whole entry): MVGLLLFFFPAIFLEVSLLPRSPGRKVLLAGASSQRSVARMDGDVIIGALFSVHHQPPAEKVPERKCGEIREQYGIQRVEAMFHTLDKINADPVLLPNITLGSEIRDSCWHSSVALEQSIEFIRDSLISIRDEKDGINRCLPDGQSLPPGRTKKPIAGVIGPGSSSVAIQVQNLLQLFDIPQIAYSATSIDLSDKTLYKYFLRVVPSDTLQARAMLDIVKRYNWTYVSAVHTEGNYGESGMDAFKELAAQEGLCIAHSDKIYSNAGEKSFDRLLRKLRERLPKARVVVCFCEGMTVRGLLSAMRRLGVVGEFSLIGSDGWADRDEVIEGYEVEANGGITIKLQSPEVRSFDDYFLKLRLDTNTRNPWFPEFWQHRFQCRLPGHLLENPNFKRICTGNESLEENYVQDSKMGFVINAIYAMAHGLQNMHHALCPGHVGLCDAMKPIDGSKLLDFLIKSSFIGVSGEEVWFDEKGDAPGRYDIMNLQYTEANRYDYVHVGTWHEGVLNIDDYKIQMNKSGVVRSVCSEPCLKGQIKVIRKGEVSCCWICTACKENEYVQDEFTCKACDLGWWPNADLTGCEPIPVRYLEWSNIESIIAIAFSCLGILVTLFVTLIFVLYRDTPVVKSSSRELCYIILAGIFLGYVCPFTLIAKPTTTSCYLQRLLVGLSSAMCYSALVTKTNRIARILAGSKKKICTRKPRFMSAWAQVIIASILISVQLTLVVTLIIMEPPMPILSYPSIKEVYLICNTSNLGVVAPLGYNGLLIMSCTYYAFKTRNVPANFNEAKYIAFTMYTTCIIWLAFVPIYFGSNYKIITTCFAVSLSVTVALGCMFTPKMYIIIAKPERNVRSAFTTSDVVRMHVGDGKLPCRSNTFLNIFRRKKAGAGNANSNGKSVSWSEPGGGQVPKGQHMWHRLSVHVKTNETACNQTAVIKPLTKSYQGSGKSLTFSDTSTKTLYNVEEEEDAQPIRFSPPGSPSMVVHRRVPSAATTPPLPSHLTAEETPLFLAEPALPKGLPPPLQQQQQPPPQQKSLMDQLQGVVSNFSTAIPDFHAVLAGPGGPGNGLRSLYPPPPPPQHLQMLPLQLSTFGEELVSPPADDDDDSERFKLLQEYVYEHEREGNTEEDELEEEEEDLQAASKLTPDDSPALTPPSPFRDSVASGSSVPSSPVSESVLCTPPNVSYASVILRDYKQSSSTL
T1 sequence (Q14832 whole entry): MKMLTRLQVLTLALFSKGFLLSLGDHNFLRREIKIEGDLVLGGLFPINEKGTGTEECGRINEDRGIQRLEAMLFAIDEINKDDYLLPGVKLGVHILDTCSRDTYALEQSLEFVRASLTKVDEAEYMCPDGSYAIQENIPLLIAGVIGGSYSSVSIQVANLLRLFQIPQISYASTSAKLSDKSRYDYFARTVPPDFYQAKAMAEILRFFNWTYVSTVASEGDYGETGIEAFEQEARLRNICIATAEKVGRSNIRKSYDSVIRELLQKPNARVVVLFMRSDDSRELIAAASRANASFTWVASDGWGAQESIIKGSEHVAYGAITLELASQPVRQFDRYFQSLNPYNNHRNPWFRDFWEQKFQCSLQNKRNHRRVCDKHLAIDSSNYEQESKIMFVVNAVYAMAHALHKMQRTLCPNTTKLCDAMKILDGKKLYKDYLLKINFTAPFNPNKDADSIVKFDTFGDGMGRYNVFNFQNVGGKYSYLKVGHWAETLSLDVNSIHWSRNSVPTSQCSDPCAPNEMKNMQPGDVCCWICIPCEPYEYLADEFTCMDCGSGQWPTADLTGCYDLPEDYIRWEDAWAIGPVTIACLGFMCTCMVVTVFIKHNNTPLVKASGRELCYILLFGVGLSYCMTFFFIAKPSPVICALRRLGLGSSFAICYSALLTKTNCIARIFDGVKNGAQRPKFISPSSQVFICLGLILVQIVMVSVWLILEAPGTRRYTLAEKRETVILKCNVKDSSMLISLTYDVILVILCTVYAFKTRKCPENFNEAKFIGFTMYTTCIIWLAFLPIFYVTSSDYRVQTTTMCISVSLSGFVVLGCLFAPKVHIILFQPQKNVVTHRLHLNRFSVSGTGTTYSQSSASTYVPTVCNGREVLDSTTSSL

| SMILES | IC50 [1] [nM] | Ki [2] [nM] | IC50 [3] [nM] | IC50 [4] [nM] | IC50 [5] [nM] | Ki [6] [nM] | EC50 [7] [nM] | ED50 (Mus musculus [8]) [mg/kg] | EC50 [9] [nM] | EC50 [10] [nM] | No. of mice effected/No. of treated (Mus musculus [11]) | EC50 [12] [nM] | EC50 [13] [nM] | EC50 [14] [nM] | EC50 [15] [nM] | EC50 [16] [nM] | ED50 (Mus musculus [17]) [mg/kg] | ED50 (Mus musculus [18]) [mg/kg] | No. of mice effected/No. of treated (Mus musculus [19]) | IC50 [20] [nM] |
| --- | --- | --- | --- | --- | --- | --- | --- | --- | --- | --- | --- | --- | --- | --- | --- | --- | --- | --- | --- | --- |
| N[C@@]1(C(=O)O)CS[C@H]2[C@H](C(=O)O)[C@H]21 (racemic) [LY-389795] | > 100000 | 9.4 | 26.1 | > 100000 | > 100000 | 67.2 | – | – | – | – | – | – | – | – | – | – | – | – | – | – |
| N[C@@]1(C(=O)O)CO[C@H]2[C@H](C(=O)O)[C@H]21 (stereo in doubt; (-)-9) [LY-379268] | > 100000 | 5.8 | 15 | > 100000 | > 100000 | 14.1 | > 100000 | 6 | > 100000 | > 100000 | 10 | 21100 | 2.69 | 401 | 1690 | 4.58 | 19 | 26 | 10 | – |
| N[C@@]1(C(=O)O)CS[C@H]2[C@H](C(=O)O)[C@H]21 (stereo in doubt; (+)-10) [LY-389795] | – | 170 | 792 | – | – | 819 | – | – | – | – | – | – | – | – | – | – | – | – | – | – |
| N[C@@]1(C(=O)O)CO[C@H]2[C@H](C(=O)O)[C@H]21 (racemic) [LY-379268] | – | 14.3 | 29 | – | – | 36.5 | – | – | – | – | – | – | – | – | – | – | – | – | – | – |
| N[C@@]1(C(=O)O)CC[C@H]2[C@H](C(=O)O)[C@H]21 [EGLUMETAD] | > 100000 | 93.3 | 254 | > 100000 | – | 74.9 | > 100000 | – | > 100000 | > 100000 | – | > 100000 | 11.1 | 2990 | 11500 | 38 | – | – | – | > 100000 |
| N[C@@]1(C(=O)O)CO[C@H]2[C@H](C(=O)O)[C@H]21 (stereo in doubt; (+)-9) [LY-379268] | – | 1040 | 5040 | – | – | 2000 | – | – | – | – | – | – | – | – | – | – | – | – | – | – |
| N[C@@]1(C(=O)O)CS[C@H]2[C@H](C(=O)O)[C@H]21 (stereo in doubt; (-)-10) [LY-389795] | – | 4.7 | 8.4 | – | – | 40.6 | > 100000 | 15 | > 100000 | > 100000 | 10 | > 100000 | 3.91 | 2430 | 7340 | 7.63 | 14 | 14 | 10 | – |

Reference: ChEMBL document CHEMBL1132607, “Synthesis, pharmacological characterization, and molecular modeling of heterobicyclic amino acids related to (+)-2-aminobicyclo[3.1.0] hexane-2,6-dicarboxylic acid (LY354740): identification of two new potent, selective, and systemically active agonists for group II metabotropic glutamate receptors” (J Med Chem, 1999)
